Values after ≈ are worked out from the molar mass of the structure shown. Active and inactive are the calls of the source. The calls are words filed in the database; no cut-off is given here.
Experiments:
Candida albicans = assay: Antifungal activity against Candida albicans ATCC 90028; assay type: functional
Procedure, shortened: (§1)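 Broth microdilution following modified NCCLS methods, Franzblau variant for M. intracellulare. DMSO samples serially diluted in saline and tested in duplicate. Inoculum set by 0.5 McFarland. Media: C. albicans SDB or RPMI 1640; C. neoformans SDB; A. fumigatus YM broth (MIC) or RPMI-1640 + 5% Alamar Blue (IC50); M. intracellulare 7H9/OADC + 5% Alamar Blue. Top final concentration 20 µg/mL.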

Cryptococcus neoformans = assay: Antifungal activity against Cryptococcus neoformans ATCC 90113; assay type: functional, organism-based; procedure, shortened: as §1
[1] = system: Mycobacterium intracellulare; assay: Antibacterial activity against Mycobacterium intracellular ATCC 23068; assay type: functional, organism-based; procedure, shortened: as §1
Leishmania donovani = assay: Antileishmanial activity against Leishmania donovani promastigotes; assay type: functional, organism-based
Procedure, shortened: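 L. donovani promastigotes from a 3-day culture in RPMI 1640 with 10% FCS, diluted to 5×10^5/mL. Drug dilutions made directly in the cell suspension. 48 h at 26 °C. Growth measured by Alamar Blue fluorescence at 544/590 nm. IC50 and IC90 from percent growth versus concentration.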

[2] = Anti-infective activity against Plasmodium falciparum D6 infected red blood cells; assay type: functional
Aspergillus fumigatus = assay: Antifungal activity against Aspergillus fumigatus ATCC 90906; assay type: functional, organism-based; details: for MIC: in the assay text read “Antifungal” for “Antibacterial”; procedure, shortened: as §1
Plasmodium falciparum [3] = assay: Anti-infective activity against Plasmodium falciparum W2 in erythrocytes; assay type: functional, organism-based
Vero = assay: Cytotoxicity against Vero cells; assay type: cell-based; details: Chlorocebus sabaeus
Procedure, shortened: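 VERO monkey kidney […] seeded at 25,000 cells/well and grown 24 h, then exposed to compound for 48 h, highest concentration 23.8 µg/ml. Viability by neutral red uptake. IC50 from growth-inhibition curves. DMSO as vehicle control.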

Plasmodium falciparum [4] = assay: Anti-infective activity against Plasmodium falciparum W2 in erythrocytes up to 4.76 ug/mL; assay type: functional, organism-based
Plasmodium falciparum [5] = assay: Anti-infective activity against Plasmodium falciparum D6 infected red blood cells up to 4.76 ug/mL; assay type: functional

SMILES	MIC (Candida albicans) [µg/mL]	MIC (Cryptococcus neoformans) [µg/mL]	IC50 [1] [µg/mL]	IC50 (Leishmania donovani) [µg/mL]	IC50 [2] [µg/mL]	IC50 (Aspergillus fumigatus) [µg/mL]	IC50 (Plasmodium falciparum [3]) [µg/mL]	MIC (Aspergillus fumigatus) [µg/mL]	IC50 (Cryptococcus neoformans) [µg/mL]	IC50 (Vero) [µg/mL]	Activity (Plasmodium falciparum [4])	Activity (Plasmodium falciparum [5])
C[n+]1c2ccccc2cc2sc3ccccc3c21.O=S(=O)([O-])C(F)(F)F	10	> 20	15	0.27	0.34	6.5	0.3	–	–	> 23.8	–	–
C[n+]1c2ccccc2cc2oc3ccccc3c21.[I-]	> 20	> 20	> 20	2.2	0.28	15	0.28	–	–	> 23.8	–	–
C[n+]1c2ccc(C#N)cc2cc2sc3ccccc3c21.[I-]	> 20	> 20	> 20	2.6	–	–	–	20	–	> 23.8	inactive	inactive
C[C@@H]1CC[C@H]2[C@@H](C)C(=O)O[C@@H]3O[C@@]4(C)CC[C@@H]1[C@]32OO4 [ARTEMISININ]	–	–	–	–	0.02 (≈ 0.0708 µM)	–	0.02 (≈ 0.0708 µM)	–	–	> 4.7	–	–
[I-].c1ccc(CCCCC[n+]2cccc3sc4ccccc4c32)cc1	> 20	20	1.5	1.2	0.27	–	0.22	20	–	20	–	–
O=C(O)c1cn(C2CC2)c2cc(N3CCNCC3)c(F)cc2c1=O [CIPROFLOXACIN]	–	–	0.35 (≈ 1.06 µM)	–	–	–	–	–	–	–	–	–
C[n+]1c2c(cc3ccccc31)Cc1ccccc1-2.[I-]	> 20	> 20	> 20	–	–	–	–	> 20	–	–	–	–
C[n+]1c2ccc(C(=O)O)cc2cc2sc3ccccc3c21.[I-]	> 20	> 20	20	0.39	–	–	4.5	10	–	7	–	inactive
C[C@@H]1[C@H](O)[C@@H](C)/C=C/C=C/C=C/C=C/C=C/C=C/C=C/[C@H](O[C@@H]2O[C@H](C)[C@@H](O)[C@H](N)[C@@H]2O)C[C@@H]2O[C@](O)(C[C@@H](O)C[C@@H](O)[C@H](O)CC[C@@H](O)C[C@@H](O)CC(=O)O[C@H]1C)C[C@H](O)[C@H]2C(=O)O [AMPHOTERICIN B]	0.25 (≈ 0.271 µM)	0.95 (≈ 1.03 µM)	–	–	–	0.85 (≈ 0.92 µM)	–	–	–	–	–	–
C[n+]1c2ccc(C(N)=O)cc2cc2sc3ccccc3c21.[I-]	> 20	> 20	> 20	40	–	–	–	> 20	–	> 23.8	inactive	inactive
CCN(CC)CCCC(C)Nc1ccnc2cc(Cl)ccc12 (centres undefined) [CHLOROQUINE]	–	–	–	–	0.02 (≈ 0.0625 µM)	–	–	–	–	> 4.7	–	–
N=C(N)c1ccc(OCCCCCOc2ccc(C(=N)N)cc2)cc1 [PENTAMIDINE]	–	–	–	0.7 (≈ 2.06 µM)	–	–	–	–	–	–	–	–
C[n+]1c2ccccc2cc2[nH]c3ccccc3c21.[I-] [CRYPTOLEPTINE IODIDE]	2	–	15	0.23	0.18	–	0.35	> 20	–	3.2	–	–

Second part, led by results:

MIC (Candida albicans) [µg/mL]	MIC (Cryptococcus neoformans) [µg/mL]	IC50 [1] [µg/mL]	IC50 (Leishmania donovani) [µg/mL]	IC50 [2] [µg/mL]	IC50 (Aspergillus fumigatus) [µg/mL]	IC50 (Plasmodium falciparum [3]) [µg/mL]	MIC (Aspergillus fumigatus) [µg/mL]	IC50 (Cryptococcus neoformans) [µg/mL]	SMILES	IC50 (Vero) [µg/mL]	Activity (Plasmodium falciparum [4])	Activity (Plasmodium falciparum [5])
> 20	> 20	> 20	> 40	0.4	–	0.46	> 20	–	C[n+]1cccc2sc3ccc([N+](=O)[O-])cc3c21.[I-]	> 23.8	–	–
–	–	> 20	0.35	1.6	–	2	> 20	–	C[n+]1c2ccccc2cc2sc3ccccc3c21.[I-]	> 23.8	–	–
2	15	> 20	0.42	4	–	2.8	4	–	C[n+]1c2ccc(Cl)cc2cc2sc3ccccc3c21.[I-]	> 23.8	–	–
> 20	> 20	> 20	–	1.5	–	1.2	> 20	–	C[n+]1cccc2sc3ccccc3c21.[I-]	> 23.8	–	–
> 20	–	> 20	0.6	0.74	–	0.74	20	8	COc1ccc2c(c1)cc1sc3ccccc3c1[n+]2C.[I-]	> 23.8	–	–
> 20	> 20	15	3	0.18	–	0.2	> 20	–	CN(C)c1ccc2sc3ccc[n+](C)c3c2c1	> 23.8	–	–

From ChEMBL document CHEMBL1145530, “Synthesis and evaluation of isosteres of N-methyl indolo[3,2-b]-quinoline (cryptolepine) as new antiinfective agents” (Bioorg Med Chem, 2007)
